Compound activity deposited in PubChem by several laboratories.
Only some compounds are listed: those with a hit (about 1.7% of all), similar ones and a draw of the others.
LMPTP block: LMPTP (human) inhibition. recombinant LMPTP-A, OMFP fluorogenic substrate, fluorescence intensity. inhibition, % at 20 µM. hit rate 0.22% among 360,000. AID 651560;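 active = compounds that cut the enzyme signal by at least half of the control window in the single-dose screen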;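 also: plate controls were DMSO wells with enzyme plus substrate for no effect and substrate without enzyme for full effect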
Target sequence (P24666 whole entry, looked up): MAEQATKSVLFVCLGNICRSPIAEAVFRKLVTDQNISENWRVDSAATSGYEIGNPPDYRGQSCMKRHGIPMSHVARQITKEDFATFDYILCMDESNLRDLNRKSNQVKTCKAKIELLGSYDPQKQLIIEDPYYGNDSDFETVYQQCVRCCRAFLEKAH
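Test system – LMPTP-A phosphatase enzyme · Quantity – 0.625 nM LMPTP-A final · Reagent – OMFP substrate, 400 µM final · Dosing – one test concentration per compound, 20 µM, with 3% DMSO overall · Timing – 50 min enzyme reaction at room temperature, protected from light · Detection – fluorescence intensity · Controls – substrate-only low control, DMSO enzyme-plus-substrate high control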
Scp-1 inhibitor: Scp-1 (human) phosphatase inhibition | Q9GZU7 | Recombinant Scp1, phosphopeptide, malachite green phosphate absorbance | inhibition, % at 20 µM | hit rate 0.88% among 340,000 | AID 493091;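 active = inhibition above about 50% at 20 µM, limit read from the data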;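 also: plate controls were DMSO wells with enzyme for no effect and wells lacking enzyme for full effect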
Target sequence (Q9GZU7 76-261 limits assumed): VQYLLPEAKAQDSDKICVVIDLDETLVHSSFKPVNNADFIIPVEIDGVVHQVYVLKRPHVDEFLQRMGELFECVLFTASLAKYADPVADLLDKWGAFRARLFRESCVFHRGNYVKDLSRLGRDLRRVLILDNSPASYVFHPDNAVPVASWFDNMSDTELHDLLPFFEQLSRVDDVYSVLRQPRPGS
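assay system = SCP-1 phosphatase catalytic domain, residues 76-261 | buffer or medium = 50 mM Tris acetate pH 5.5, 0.005% Tween-20, 10 mM MgCl2 | incubation = enzyme reaction 45 min at room temperature, colour 5 min, stabilisation 30 min | signal = Phosphate-binding colour reagent, absorbance read at 630 nm | measure = % inhibition at 20 µM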
SUMO1-SIM PPI: modulators of human SUMO1-mediated protein-protein interactions. hit rate 0.33% among 360,000. AID 602429. SUMO1 binding to a labelled peptide, TR-FRET, 1 h. P63165. inhibition, % at 20 µM; in the data active = inhibition above about 37%
Target sequence (P63165 whole entry, looked up): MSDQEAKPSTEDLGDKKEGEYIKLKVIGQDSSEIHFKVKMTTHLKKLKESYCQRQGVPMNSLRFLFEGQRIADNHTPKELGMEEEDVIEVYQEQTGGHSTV
DSG3 Ab inh: inhibitors of pemphigus antibody binding to human desmoglein-3; DSG3-coupled beads, scFv-anti-DSG3-GFP binding, flow cytometry; hits give low values; binding (percent of control), % at 10 µM; hit rate 0.48% among 310,000;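 active = binding more than 3 SD below its plate's average and above zero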;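 also: hits lower antibody fragment binding to DSG3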
STEP inh: blocks human striatal-enriched tyrosine phosphatase; inhibition, % at 20 µM; P54829; recombinant STEP, OMFP fluorogenic substrate, fluorescence; hit rate 0.25% among 360,000;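 active = inhibition at 20 µM, scaled per plate between control wells, above about 37%, limit read from the data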;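 also: 0% = DMSO with enzyme and substrate and 100% = substrate only without enzyme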
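Assay system: isolated STEP enzyme. Buffer or medium: pH 6.0 Bis-Tris with DTT and Tween 20. Also added: fluorogenic phosphatase substrate OMFP at 25 µM final. Dosing: 20 µM, 1% DMSO. Timing: 20 min reaction, room temperature, in the dark. Measured by: fluorescence intensity, excitation 480 nm, emission 540 nm. Evaluation: normalized % inhibition.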
Active calls of the source: *; ! = a repeat was not active.

`CCCNC(=O)c1ccc2c(=O)c(O)c(-c3ccc(C)cc3)[nH]c2c1` gave LMPTP block 0, Scp-1 inhibitor -6, SUMO1-SIM PPI -29, DSG3 Ab inh 104 and STEP inh 1.
For CCN(CC)C(=O)C1=C(C)N(CCCOC)C(=O)C(CC(=O)NCc2cccc3ccccc23)C1 (stereo not given) the results were LMPTP block 0, SUMO1-SIM PPI 1 and STEP inh -1.
CCOC(=O)N1CCC(N(CCN(C)C)C(=S)Nc2cccc(C)c2)CC1 was read as LMPTP block -9, Scp-1 inhibitor -3, SUMO1-SIM PPI -1, DSG3 Ab inh 96 and STEP inh -4.
For COc1ccc(/C=N/NC(=O)c2nnn(-c3nonc3N)c2-c2cccc(OC)c2)cc1 the results were LMPTP block -1, Scp-1 inhibitor -6, SUMO1-SIM PPI 4, DSG3 Ab inh 98 and STEP inh -3.
For Cc1ccc(S(=O)(=O)Nc2ncnc3sccc23)cc1C the results were LMPTP block 0, Scp-1 inhibitor -1, SUMO1-SIM PPI -1, DSG3 Ab inh 93 and STEP inh 0.
Screening COC(=O)Cn1c(C)c(C(C)=O)c(C(C)=O)c1C returned LMPTP block 1, Scp-1 inhibitor -15, SUMO1-SIM PPI 48*, DSG3 Ab inh 96 and STEP inh -3.
For O=C(NCCc1ccccn1)c1c(-c2ccsc2)sc2ccccc12 the results were LMPTP block -1, Scp-1 inhibitor 100*, SUMO1-SIM PPI -9, DSG3 Ab inh 107 and STEP inh 0.
Screening Cc1onc(-c2ccccc2)c1C(=O)Nc1nnc(-c2ccncc2)s1 returned LMPTP block 1, Scp-1 inhibitor -4, SUMO1-SIM PPI 13, DSG3 Ab inh 100 and STEP inh -2.
`Cc1ccc(S(=O)(=O)N2CCOC2CNC(=O)C(=O)NCc2ccccn2)cc1` (stereo not given) gave LMPTP block -1, Scp-1 inhibitor -1, SUMO1-SIM PPI 4, DSG3 Ab inh 102 and STEP inh -3.
COc1ccc(N2CCN(C(=O)COC(=O)[C@@H](NC(=O)OCc3ccccc3)C(C)C)CC2)cc1 was read as LMPTP block 0, Scp-1 inhibitor -5, SUMO1-SIM PPI 5 and STEP inh -2.
CC(C)CC(=O)NN(C)c1nc(-c2ccccc2)nnc1C(F)(F)F was read as LMPTP block 1, Scp-1 inhibitor -9, SUMO1-SIM PPI -3, DSG3 Ab inh 52* and STEP inh 0.
For CC(C)(C)c1ccc(C(=O)N/N=C/c2ccc(OCCCF)cc2)cc1 the results were LMPTP block -1, Scp-1 inhibitor -2, SUMO1-SIM PPI 6, DSG3 Ab inh 91 and STEP inh -2.
Screening c1cc(-c2sc(-c3ccncc3)c(-c3ccncc3)c2-c2ccncc2)ccn1 returned LMPTP block 2, Scp-1 inhibitor -7, SUMO1-SIM PPI -9, DSG3 Ab inh 108 and STEP inh 1.
Screening CC(=O)NS(=O)(=O)c1ccc(N)cc1 returned LMPTP block -1, Scp-1 inhibitor -14, SUMO1-SIM PPI -6, DSG3 Ab inh 25*! and STEP inh 4.
Screening NS(=O)(=O)c1ccc(NC(=O)CCc2ccccc2)cc1 returned LMPTP block 1, Scp-1 inhibitor 10, SUMO1-SIM PPI 3, DSG3 Ab inh 107* and STEP inh -1.
O=C(O)[C@@H]1[C@H]2C[C@H]3c4[nH]c5ccccc5c4CCN3C[C@@H]2CC[C@@H]1O was read as LMPTP block 60*, Scp-1 inhibitor -9, SUMO1-SIM PPI 25, DSG3 Ab inh 122 and STEP inh -2.
`COc1ccc(/C=C/C(=O)c2cc3cccc(OC)c3oc2=O)cc1` gave LMPTP block 3, Scp-1 inhibitor -9, SUMO1-SIM PPI -24, DSG3 Ab inh 100* and STEP inh 5.
Screening CC(C)CNC(=O)c1ccccc1NC(=O)CN(c1ccccc1)S(=O)(=O)N(C)C returned LMPTP block 1, Scp-1 inhibitor -6, SUMO1-SIM PPI -2, DSG3 Ab inh 54* and STEP inh 0.
